Measured values as given in ChEMBL document CHEMBL1149431 (Bioorg Med Chem Lett, 2006).
Activity calls are given as the source filed them. The calls are words filed in the database; no cut-off is given here.

What was measured:
[1] = Metabolic stability by incubation with human liver microsomes; assay type: ADME, Microsome
In short: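 Human liver microsomes (4 mg protein/mL) incubated with compound at 23 µM, 37 ± 1 °C, in 50 mM potassium phosphate pH 7.4 with 3 mM MgCl2 and 1 mM EDTA. Sampled at 0, 90 and 180 min; half-life calculated from loss of parent compound.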

[2] = Metabolic stability by incubation with human hepatocytes; assay type: ADME, cell-based, Liver, Hepatocyte
In short: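 Compounds at 23 µM incubated separately with pooled (n = 2) cryopreserved human hepatocytes (2 million cells/mL) in phenol-red-free Waymouth's medium with FBS 4.5%, insulin, glutamine 3.6 mM, pyruvate 4.5 mM, dexamethasone 0.9 µM; 1% methanol. Samples at 0, 180, 360 min quenched in acetonitrile, protein spun off. Half-life from parent disappearance.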

[3] = target: Sodium-dependent noradrenaline transporter (Homo sapiens, UniProt P23975); experiment: Inhibition of reuptake of Norepinephrine
Rattus norvegicus [4] = experiment: Effect on latency in tail flick in rat after 1,2,4 and 8 hrs of administration of 50 mg/kg, ip; assay type: functional, organism-based; set-up: dose 50 mg/kg
In short: (§1)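 Rat tail-flick model; single intraperitoneal dose of 50 mg/kg, with 5 mg/kg ip morphine and saline as controls. Tail-flick latency (s) read at 1, 2, 4 and 8 h after dosing. n = 9–10 per group; significance vs control by Dunnett's test (p<0.05, p<0.01).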

Rattus norvegicus [5] = experiment: Effect on latency in tail flick in rat after 1 and 2 hrs of administration of 50 mg/kg, ip; assay type: functional, organism-based; set-up: dose 50 mg/kg; settings: tested as the 2H-labelled form; in short: as §1

Chain of Sodium-dependent noradrenaline transporter (P23975 whole entry): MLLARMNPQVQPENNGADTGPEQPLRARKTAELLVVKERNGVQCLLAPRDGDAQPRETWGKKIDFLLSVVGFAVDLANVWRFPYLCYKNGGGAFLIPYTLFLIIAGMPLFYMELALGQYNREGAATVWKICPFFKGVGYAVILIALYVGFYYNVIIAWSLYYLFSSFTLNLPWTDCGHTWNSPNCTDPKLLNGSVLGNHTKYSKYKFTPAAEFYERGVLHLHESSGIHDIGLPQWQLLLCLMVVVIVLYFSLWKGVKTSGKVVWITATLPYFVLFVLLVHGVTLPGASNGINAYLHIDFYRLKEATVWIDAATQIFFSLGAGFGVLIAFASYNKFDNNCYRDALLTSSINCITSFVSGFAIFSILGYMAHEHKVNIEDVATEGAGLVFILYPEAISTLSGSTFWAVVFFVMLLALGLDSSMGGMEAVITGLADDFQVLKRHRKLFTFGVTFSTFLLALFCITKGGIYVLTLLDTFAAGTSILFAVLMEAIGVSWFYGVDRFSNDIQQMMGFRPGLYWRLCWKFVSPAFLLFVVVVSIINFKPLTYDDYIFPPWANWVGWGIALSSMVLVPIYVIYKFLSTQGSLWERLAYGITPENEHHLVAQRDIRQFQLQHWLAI

With [2H]C([2H])([2H])N(C[C@H]1CCCC[C@]1(O)c1cccc(OC)c1)C([2H])([2H])[2H] the half-life [1] was 9.12 h, the half-life [2] was 14.2 h and the IC50 [3] was 3.2 µM.

Work on [2H]C([2H])([2H])Oc1cccc([C@@]2(O)CCCC[C@@H]2CN(C([2H])([2H])[2H])C([2H])([2H])[2H])c1 yielded a half-life [1] of 120 h, a half-life [2] of 60.2 h and an IC50 [3] of 2 µM.

[2H]C([2H])([2H])Oc1cccc([C@@]2(O)CCCC[C@@H]2CN(C)C)c1 showed a half-life [1] of 12.4 h, a half-life [2] of 22.2 h and an IC50 [3] of 3.6 µM.

In the case of COc1cccc([C@@]2(O)CCCC[C@@H]2CN(C)C)c1 [TRAMADOL], the half-life [1] is reported as 12.3 h, the Activity (Rattus norvegicus [4]) is reported as “Active” and the Activity (Rattus norvegicus [4]; tested as the 2H-labelled form) is reported as “Active”. The half-life [2] was 16.1 h, the IC50 [3] was 0.79 µM and the Activity (Rattus norvegicus [5]) was “Active”.

With CN(C)C[C@H]1CCCC[C@]1(O)c1cccc(O)c1 [O-DESMETHYL TRAMADOL] the half-life [1] was 47 h, the half-life [2] was 26 h and the IC50 [3] was > 10 µM.

[2H]C([2H])([2H])N(C[C@H]1CCCC[C@]1(O)c1cccc(O)c1)C([2H])([2H])[2H] showed a half-life [1] of 12.4 h, a half-life [2] of 27.5 h and an IC50 [3] of 6.7 µM.
